{
  "source": "ChEMBL document CHEMBL1124486",
  "about": "“Antimalarial activity of new water-soluble dihydroartemisinin derivatives. 2. Stereospecificity of the ether side chain” (J Med Chem, 1989)",
  "key": {"Plasmodium falciparum [1]": {"test_system": "Plasmodium falciparum", "assay": "In vitro antimalarial activity against Plasmodium falciparum D6 (Sierra Leone)", "assay_type": "functional, organism-based", "method_in_brief": "(§1)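 [³H]hypoxanthine uptake assay. Compound was dissolved in DMSO and 70% ethanol, diluted in RPMI 1640 with 10% human plasma, then tested over (1.56-100) × 10⁻⁹ M. Parasites (0.5% parasitemia, 1% hematocrit) were incubated 24 h with compound, then [³H]hypoxanthine was added and incubation continued 18 h. Cells were harvested and counted by scintillation. IC50 came from nonlinear regression of concentration-response data.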"}, "Plasmodium falciparum [2]": {"test_system": "Plasmodium falciparum", "assay": "In vitro antimalarial activity against Plasmodium falciparum W-2 Indochina", "assay_type": "functional, organism-based", "method_in_brief": "as §1"}, "Plasmodium berghei [3]": {"test_system": "Plasmodium berghei", "assay": "Cures in Plasmodium berghei infected mice (Mus musculus) after 3 days at 20 mg/kg; cured 0 of 5", "assay_type": "functional"}, "Plasmodium berghei [4]": {"test_system": "Plasmodium berghei", "assay": "Cures in Plasmodium berghei infected mice (Mus musculus) after 3 days at 320 mg/kg; cured 5 of 5", "assay_type": "functional"}, "Plasmodium berghei [5]": {"test_system": "Plasmodium berghei", "assay": "Increased mean survival time (>12-14 days) in Plasmodium berghei infected mice (Mus musculus) after 3days at 20 mg/kg; active in 2 of 5", "assay_type": "functional"}, "Plasmodium berghei [6]": {"test_system": "Plasmodium berghei", "assay": "Cures in Plasmodium berghei infected mice (Mus musculus) after 3 days at 80 mg/kg; cured 1 of 5", "assay_type": "functional"}, "Plasmodium berghei [7]": {"test_system": "Plasmodium berghei", "assay": "Increased mean survival time (>12-14 days) in P berghei infected mice (Mus musculus) after 3 days at 80 mg/kg; active in 3 of 5", "assay_type": "functional"}, "Plasmodium berghei [8]": {"test_system": "Plasmodium berghei", "assay": "Increased mean survival time (>12-14 days) in Plasmodium berghei infected mice (Mus musculus) after 3 days at 20 mg/kg; active in 4 of /5", "assay_type": "functional"}, "Plasmodium berghei [9]": {"test_system": "Plasmodium berghei", "assay": "Cures in Plasmodium berghei infected mice (Mus musculus) after 3 days at 80 mg/kg; […]", "assay_type": "functional"}, "Plasmodium berghei [10]": {"test_system": "Plasmodium berghei", "assay": "Cures in Plasmodium berghei infected mice (Mus musculus) after 3 days at 20 mg/kg; cured 1 of 5", "assay_type": "functional"}, "Plasmodium berghei [11]": {"test_system": "Plasmodium berghei", "assay": "Cures in Plasmodium berghei infected mice (Mus musculus) after 3 days at 320 mg/kg; cured 3 of 5", "assay_type": "functional"}, "Plasmodium berghei [12]": {"test_system": "Plasmodium berghei", "assay": "Cures in Plasmodium berghei infected mice (Mus musculus) after 3 days at 80 mg/kg; cured 0 of 5", "assay_type": "functional"}, "Plasmodium berghei [13]": {"test_system": "Plasmodium berghei", "assay": "Increased mean survival time (>12-14 days) in P berghei infected mice (Mus musculus) after 3 days at 80 mg/kg; active in 5 of 5", "assay_type": "functional"}, "Plasmodium berghei [14]": {"test_system": "Plasmodium berghei", "assay": "Cures in Plasmodium berghei infected mice (Mus musculus) after 3 days at 640 mg/kg; cured 4 of 5", "assay_type": "functional"}, "Plasmodium berghei [15]": {"test_system": "Plasmodium berghei", "assay": "Increase in mean survival time (>12-14 days) in Plasmodium berghei infected mice (Mus musculus) after 3 days at 80 mg/kg; active in 1 of 5", "assay_type": "functional"}, "Plasmodium berghei [16]": {"test_system": "Plasmodium berghei", "assay": "Cures in Plasmodium berghei infected mice (Mus musculus) after 3 days at 160 mg/kg; cured 1 of 5", "assay_type": "functional"}, "Plasmodium berghei [17]": {"test_system": "Plasmodium berghei", "assay": "Cures in Plasmodium berghei infected mice (Mus musculus) after 3 days at 80 mg/kg; cured 2 of 5", "assay_type": "functional"}, "Plasmodium berghei [18]": {"test_system": "Plasmodium berghei", "assay": "Increased mean survival time (>12-14 days) in Plasmodium berghei infected mice (Mus musculus) after 3 days at 80 mg/kg; active in 1 of 5", "assay_type": "functional"}, "Plasmodium berghei [19]": {"test_system": "Plasmodium berghei", "assay": "Cures in Plasmodium berghei infected mice (Mus musculus) after 3 days at 160 mg/kg; cured 5 of 5", "assay_type": "functional"}, "Plasmodium berghei [20]": {"test_system": "Plasmodium berghei", "assay": "Cures in Plasmodium berghei infected mice (Mus musculus) after 3 days at 640 mg/kg; cured 5 of 5", "assay_type": "functional"}},
  "data": [
    {"compound": "C[C@H]1[C@@H](OC[C@H](C)C(=O)O)O[C@@H]2O[C@@]3(C)CC[C@H]4[C@H](C)CC[C@@H]1[C@@]24OO3", "values": [
      {"measurement": "IC50", "setting": "Plasmodium falciparum [1]", "result": 28.7, "unit": "ng/mL"},
      {"measurement": "IC50", "setting": "Plasmodium falciparum [2]", "result": 8.33, "unit": "ng/mL"}
    ]},
    {"compound": "COC(=O)C[C@@H](C)O[C@H]1O[C@@H]2O[C@@]3(C)CC[C@H]4[C@H](C)CC[C@@H]([C@H]1C)[C@@]24OO3", "values": [
      {"measurement": "IC50", "setting": "Plasmodium falciparum [1]", "result": 0.44, "unit": "ng/mL"},
      {"measurement": "IC50", "setting": "Plasmodium falciparum [2]", "result": 0.071, "unit": "ng/mL"}
    ]},
    {"compound": "C[C@H]1[C@@H](O[C@@H](C)CC(=O)O)O[C@@H]2O[C@@]3(C)CC[C@H]4[C@H](C)CC[C@@H]1[C@@]24OO3", "values": [
      {"measurement": "IC50", "setting": "Plasmodium falciparum [1]", "result": 15, "unit": "ng/mL"},
      {"measurement": "IC50", "setting": "Plasmodium falciparum [2]", "result": 7.43, "unit": "ng/mL"}
    ]},
    {"compound": "COC(=O)[C@@H](C)CO[C@H]1O[C@@H]2O[C@@]3(C)CC[C@H]4[C@H](C)CC[C@@H]([C@H]1C)[C@@]24OO3", "values": [
      {"measurement": "IC50", "setting": "Plasmodium falciparum [1]", "result": 0.36, "unit": "ng/mL"},
      {"measurement": "IC50", "setting": "Plasmodium falciparum [2]", "result": 0.015, "unit": "ng/mL"}
    ]},
    {"compound": "COC(=O)[C@H](C)CO[C@H]1O[C@@H]2O[C@@]3(C)CC[C@H]4[C@H](C)CC[C@@H]([C@H]1C)[C@@]24OO3", "values": [
      {"measurement": "No. of mice cured", "setting": "Plasmodium berghei [3]", "result": 0},
      {"measurement": "No. of mice cured", "setting": "Plasmodium berghei [4]", "result": 5},
      {"measurement": "IC50", "setting": "Plasmodium falciparum [1]", "result": 2.15, "unit": "ng/mL"},
      {"measurement": "No. of mice survived", "setting": "Plasmodium berghei [5]", "result": 2},
      {"measurement": "IC50", "setting": "Plasmodium falciparum [2]", "result": 0.057, "unit": "ng/mL"},
      {"measurement": "No. of mice cured", "setting": "Plasmodium berghei [6]", "result": 1},
      {"measurement": "No. of mice survived", "setting": "Plasmodium berghei [7]", "result": 3}
    ]},
    {"compound": "COC(=O)C[C@H](C)O[C@H]1O[C@@H]2O[C@@]3(C)CC[C@H]4[C@H](C)CC[C@@H]([C@H]1C)[C@@]24OO3", "values": [
      {"measurement": "No. of mice survived", "setting": "Plasmodium berghei [8]", "result": 4},
      {"measurement": "No. of mice cured", "setting": "Plasmodium berghei [9]", "result": 5},
      {"measurement": "No. of mice cured", "setting": "Plasmodium berghei [4]", "result": 5},
      {"measurement": "IC50", "setting": "Plasmodium falciparum [1]", "result": 1.91, "unit": "ng/mL"},
      {"measurement": "No. of mice cured", "setting": "Plasmodium berghei [10]", "result": 1},
      {"measurement": "IC50", "setting": "Plasmodium falciparum [2]", "result": 0.48, "unit": "ng/mL"}
    ]},
    {"compound": "C[C@H]1[C@@H](OC[C@@H](C)C(=O)O)O[C@@H]2O[C@@]3(C)CC[C@H]4[C@H](C)CC[C@@H]1[C@@]24OO3", "values": [
      {"measurement": "IC50", "setting": "Plasmodium falciparum [1]", "result": 22.2, "unit": "ng/mL"},
      {"measurement": "IC50", "setting": "Plasmodium falciparum [2]", "result": 5.32, "unit": "ng/mL"}
    ]},
    {"compound": "C[C@H]1[C@@H](O[C@H](C)CC(=O)O)O[C@@H]2O[C@@]3(C)CC[C@H]4[C@H](C)CC[C@@H]1[C@@]24OO3", "values": [
      {"measurement": "IC50", "setting": "Plasmodium falciparum [1]", "result": 36.5, "unit": "ng/mL"},
      {"measurement": "IC50", "setting": "Plasmodium falciparum [2]", "result": 4.42, "unit": "ng/mL"}
    ]},
    {"compound": "C[C@H]1[C@@H](OCC23CC4CC(CC(C4)C2)C3)O[C@@H]2O[C@@]3(C)CC[C@H]4[C@H](C)CC[C@@H]1[C@@]24OO3", "values": [
      {"measurement": "No. of mice cured", "setting": "Plasmodium berghei [3]", "result": 0},
      {"measurement": "No. of mice cured", "setting": "Plasmodium berghei [11]", "result": 3},
      {"measurement": "No. of mice cured", "setting": "Plasmodium berghei [12]", "result": 0},
      {"measurement": "No. of mice survived", "setting": "Plasmodium berghei [13]", "result": 5},
      {"measurement": "IC50", "setting": "Plasmodium falciparum [1]", "result": 2.7, "unit": "ng/mL"},
      {"measurement": "IC50", "setting": "Plasmodium falciparum [2]", "result": 2.11, "unit": "ng/mL"}
    ]},
    {"compound": "CC1=CO[C@@H]2O[C@]3(C)CC[C@H]4[C@H](C)CC[C@@H]1[C@@]24OO3", "note": "[ANHYDRODIHYDROARTEMISININ]", "values": [
      {"measurement": "No. of mice cured", "setting": "Plasmodium berghei [14]", "result": 4},
      {"measurement": "No. of mice survived", "setting": "Plasmodium berghei [9]", "result": 2},
      {"measurement": "No. of mice survived", "setting": "Plasmodium berghei [15]", "result": 1},
      {"measurement": "No. of mice cured", "setting": "Plasmodium berghei [16]", "result": 1},
      {"measurement": "No. of mice cured", "setting": "Plasmodium berghei [17]", "result": 2},
      {"measurement": "IC50", "setting": "Plasmodium falciparum [1]", "result": 0.83, "unit": "ng/mL"},
      {"measurement": "No. of mice survived", "setting": "Plasmodium berghei [18]", "result": 1},
      {"measurement": "IC50", "setting": "Plasmodium falciparum [2]", "result": 0.43, "unit": "ng/mL"}
    ]},
    {"compound": "C[C@@H]1CC[C@H]2[C@@H](C)C(=O)O[C@@H]3O[C@@]4(C)CC[C@@H]1[C@]32OO4", "note": "[ARTEMISININ]", "values": [
      {"measurement": "No. of mice cured", "setting": "Plasmodium berghei [3]", "result": 0},
      {"measurement": "No. of mice cured", "setting": "Plasmodium berghei [19]", "result": 5},
      {"measurement": "No. of mice cured", "setting": "Plasmodium berghei [17]", "result": 2},
      {"measurement": "IC50", "setting": "Plasmodium falciparum [1]", "result": 2.35, "unit": "ng/mL"},
      {"measurement": "No. of mice survived", "setting": "Plasmodium berghei [5]", "result": 2},
      {"measurement": "IC50", "setting": "Plasmodium falciparum [2]", "result": 2.6, "unit": "ng/mL"},
      {"measurement": "No. of mice survived", "setting": "Plasmodium berghei [7]", "result": 3},
      {"measurement": "No. of mice cured", "setting": "Plasmodium berghei [20]", "result": 5}
    ]},
    {"compound": "C=C[C@H]1CN2CC[C@H]1C[C@H]2[C@H](O)c1ccnc2ccc(OC)cc12", "note": "[QUININE]", "values": [
      {"measurement": "IC50", "setting": "Plasmodium falciparum [1]", "result": 3.61, "unit": "ng/mL"},
      {"measurement": "IC50", "setting": "Plasmodium falciparum [2]", "result": 59, "unit": "ng/mL"}
    ]}
  ]
}
